Experimental data from ChEMBL document CHEMBL1132336, “Synthesis, evaluation, and comparative molecular field analysis of 1-phenyl-3-amino-1,2,3,4-tetrahydronaphthalenes as ligands for histamine H(1) receptors” (J Med Chem, 1999).

Organism: Cavia porcellus
Assay: Compound was tested for the displacement of [3H]mepyramine from Histamine H1 receptor by competition binding assay.
In short: (§1)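 Membranes from guinea pig brain minus cerebellum (P2 fraction, pre-incubated 15 min at 25 °C, stored at –80 °C). Competition with 2 nM [3H]mepyramine in 50 mM Na+K+-phosphate pH 7.4, 1 h at 30 °C, triplicate tubes. Nonspecific binding defined with 20.0 μM triprolidine. Bound ligand collected on GF/B glass fibre filters, rinsed three times with cold buffer and counted by liquid scintillation.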

Question: With CN(C)C1CCc2ccccc2C1 (configuration not stated) as the compound, how does the K0.5 read?
Answer: 75 nM

Question: With CN(C)C1Cc2ccccc2C(C)(c2ccccc2)C1 (stereo in doubt; 14) as the compound, how does the K0.5 read?
Answer: 40 nM

Question: CCN(CC)C1Cc2ccccc2C(c2ccccc2)C1 (configuration not stated) was tested. Which K0.5 did it give?
Answer: 13.3 nM

Question: With CN(C)C1CCc2ccccc2C1c1ccccc1 (stereo in doubt; 8) as the compound, how does the K0.5 read?
Answer: > 2000 nM

Question: With Cc1ccccc1C1CC(N(C)C)Cc2ccccc21 (configuration not stated) as the compound, how does the K0.5 read?
Answer: 12.7 nM

Question: With CN(C)C1Cc2ccccc2C(c2ccccc2)C1 (stereo in doubt; 1d) as the compound, how does the K0.5 read?
Answer: 111 nM

Question: For CN(C)C1Cc2ccccc2C(c2ccccc2)C1 (stereo in doubt; 1b), which K0.5 is on record?
Answer: 19.1 nM

Question: For CN(C)C1Cc2cc(O)c(O)cc2C(c2ccccc2)C1 (stereo in doubt; 13), which K0.5 is on record?
Answer: 11.8 nM

Question: For C[N+](C)(C)C1Cc2ccccc2C(c2ccccc2)C1 (stereo in doubt; 3), which K0.5 is on record?
Answer: 120 nM

Question: For CN(C)C1Cc2ccccc2C(c2ccccc2)C1 (stereo in doubt; 1a), which K0.5 is on record?
Answer: 1.07 nM

Question: For C=CCN1CC[C@@]2(C)c3cc(O)ccc3C[C@H]1[C@H]2C, which K0.5 is on record?
Answer: 2000 nM

Question: With Nc1ccc2c3c(cccc13)-c1ccccc1-2 as the compound, how does the K0.5 read?
Answer: 4000 nM

Question: How did the K0.5 turn out when CC(C)(C)[C@]1(O)CCN2C[C@H]3c4ccccc4CCc4cccc(c43)[C@@H]2C1 was run?
Answer: 405 nM

Question: How did the K0.5 turn out when Cc1ccc(C2CC(N(C)C)Cc3ccccc32)cc1 (configuration not stated) was run?
Answer: 5 nM

Question: How did the K0.5 turn out when CN(C)C1Cc2ccccc2C(c2ccccc2Cl)C1 (configuration not stated) was run?
Answer: 42.7 nM

Question: Which K0.5 does the source give for CN(C)C1Cc2ccccc2C(C)(c2ccccc2)C1 (stereo in doubt; 15) here?
Answer: 4.4 nM

Question: For C[N+](C)(C)C1Cc2ccccc2C(c2ccccc2)C1 (stereo in doubt; 25), which K0.5 is on record?
Answer: 107 nM

Question: For CN(C)C1Cc2ccccc2C(c2ccccc2)C1 (stereo in doubt; 1c), which K0.5 is on record?
Answer: 2.45 nM

Question: How did the K0.5 turn out when CN(C)C1Cc2ccccc2C(c2ccc(Cl)cc2)C1 (configuration not stated) was run?
Answer: 4.4 nM

Question: Which K0.5 does the source give for CN(C)C1CCc2ccccc2C(c2ccccc2)C1 (stereo in doubt; 10) here?
Answer: 217 nM

Question: How did the K0.5 turn out when CN1[C@@H]2CC[C@H]1C[C@@H](OC(=O)C(CO)c1ccccc1)C2 (some centres not stated) was run?
Answer: 580 nM

Question: CN(C)C1Cc2ccccc2C(c2ccc(F)cc2)C1 (configuration not stated) was tested. Which K0.5 did it give?
Answer: 2.3 nM

Question: CN(C)C1Cc2cc(O)c(O)cc2C(c2ccccc2)C1 (stereo in doubt; 12) was tested. Which K0.5 did it give?
Answer: 69 nM

Question: CN(C)c1ccc2c3c(cccc13)-c1ccccc1-2 was tested. Which K0.5 did it give?
Answer: 4000 nM

Question: Which K0.5 does the source give for CNC1Cc2ccccc2C(c2ccccc2)C1 (configuration not stated) here?
Answer: 64 nM

Target: Histamine H1 receptor (Cavia porcellus) (UniProt P31389)
Sequence (P31389 whole entry): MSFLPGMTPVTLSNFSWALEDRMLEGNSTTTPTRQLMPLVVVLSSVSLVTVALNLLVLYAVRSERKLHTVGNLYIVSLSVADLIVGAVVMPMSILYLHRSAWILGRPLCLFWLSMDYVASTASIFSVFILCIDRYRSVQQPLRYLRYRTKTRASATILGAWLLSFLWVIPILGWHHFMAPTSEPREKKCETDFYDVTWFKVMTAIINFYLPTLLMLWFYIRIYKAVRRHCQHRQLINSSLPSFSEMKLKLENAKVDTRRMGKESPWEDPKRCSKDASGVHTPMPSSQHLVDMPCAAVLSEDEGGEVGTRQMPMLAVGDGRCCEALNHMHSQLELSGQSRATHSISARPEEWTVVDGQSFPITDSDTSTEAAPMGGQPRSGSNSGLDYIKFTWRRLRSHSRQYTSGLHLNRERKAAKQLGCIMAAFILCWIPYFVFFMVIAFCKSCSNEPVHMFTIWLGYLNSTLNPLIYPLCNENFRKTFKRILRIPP
Assay: Compound was tested for the displacement of [3H]mepyramine from Histamine H1 receptor by competition binding assay
In short: as §1

Question: Which K0.5 does the source give for CN(C)C1Cc2cc(Cl)c(O)cc2C(c2ccccc2)C1 (stereo in doubt; 2) here?
Answer: 1.47 nM

Question: CN(C)CCOC(c1ccccc1)c1ccccc1 was tested. Which K0.5 did it give?
Answer: 6.1 nM

Question: With OC(CCCN1CCN(c2ncc(F)cn2)CC1)c1ccc(F)cc1 (configuration not stated) as the compound, how does the K0.5 read?
Answer: 548 nM

Question: How did the K0.5 turn out when Cc1ccc(/C(=C\CN2CCCC2)c2ccccn2)cc1 was run?
Answer: 0.46 nM

Question: With CN(C)CC[C@H](c1ccc(Cl)cc1)c1ccccn1 as the compound, how does the K0.5 read?
Answer: 61.6 nM

Question: How did the K0.5 turn out when CN(C)CC[C@@H](c1ccc(Cl)cc1)c1ccccn1 was run?
Answer: 1.16 nM

Question: How did the K0.5 turn out when CN(C)CC/C=C1/c2ccccc2COc2ccccc21 was run?
Answer: 0.16 nM
